{"source": "ChEMBL document CHEMBL4765319", "about": "“Identification of a new series of flavopiridol-like structures as kinase inhibitors with high cytotoxic potency” (Eur J Med Chem, 2020)", "key": {"[1]": {"assay": "Inhibition of human CDK10/cyclin M by ADP-Glo assay"}, "[2]": {"target": "T1, CDK2/Cyclin A2 (Homo sapiens) (UniProt P24941+P20248)", "assay": "Inhibition of human CDK2/cyclin A assessed as residual activity at 1 uM in presence of ATP by ADP-glo luminescent assay relative to control", "assay_type": "protein-complex assay", "how_it_was_run": "(§1)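 Human kinases assayed by ADP-Glo luminescence with 10 μM ATP, compound at 10 or 1 μM. Activity is expressed as % of maximal activity relative to a DMSO control, mean n = 2.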"}, "HCT-116 [3]": {"tested_on": "HCT-116", "assay": "Cell cycle arrest in human HCT-116 cells assessed as accumulation at G2/M phase at 100 nM after 24 hrs by propidium iodide staining-based flow cytometric analysis (reference value: 31.5 %)", "assay_type": "functional"}, "CDK9/cyclin T1": {"target": "CDK9/cyclin T1 (Homo sapiens, UniProt P50750)", "sequence (O60563 whole entry)": "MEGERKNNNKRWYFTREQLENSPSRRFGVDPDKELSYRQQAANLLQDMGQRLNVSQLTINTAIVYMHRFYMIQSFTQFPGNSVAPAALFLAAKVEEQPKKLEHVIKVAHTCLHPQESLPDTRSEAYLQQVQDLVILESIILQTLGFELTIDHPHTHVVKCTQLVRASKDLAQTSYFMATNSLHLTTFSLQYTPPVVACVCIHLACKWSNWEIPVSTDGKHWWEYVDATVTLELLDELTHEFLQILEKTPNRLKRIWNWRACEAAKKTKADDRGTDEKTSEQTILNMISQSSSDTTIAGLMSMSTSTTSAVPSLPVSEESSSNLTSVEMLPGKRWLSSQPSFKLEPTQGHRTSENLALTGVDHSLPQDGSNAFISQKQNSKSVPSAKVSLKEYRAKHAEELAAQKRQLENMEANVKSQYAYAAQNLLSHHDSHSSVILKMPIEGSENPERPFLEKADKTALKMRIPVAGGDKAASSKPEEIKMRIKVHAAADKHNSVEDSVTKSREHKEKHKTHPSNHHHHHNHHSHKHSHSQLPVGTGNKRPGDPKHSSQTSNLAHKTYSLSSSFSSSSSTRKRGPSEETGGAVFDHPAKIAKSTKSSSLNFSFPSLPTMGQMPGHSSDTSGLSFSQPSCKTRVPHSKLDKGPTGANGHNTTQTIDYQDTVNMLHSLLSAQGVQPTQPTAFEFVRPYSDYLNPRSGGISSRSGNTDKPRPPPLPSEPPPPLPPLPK", "sequence (P50750 whole entry)": "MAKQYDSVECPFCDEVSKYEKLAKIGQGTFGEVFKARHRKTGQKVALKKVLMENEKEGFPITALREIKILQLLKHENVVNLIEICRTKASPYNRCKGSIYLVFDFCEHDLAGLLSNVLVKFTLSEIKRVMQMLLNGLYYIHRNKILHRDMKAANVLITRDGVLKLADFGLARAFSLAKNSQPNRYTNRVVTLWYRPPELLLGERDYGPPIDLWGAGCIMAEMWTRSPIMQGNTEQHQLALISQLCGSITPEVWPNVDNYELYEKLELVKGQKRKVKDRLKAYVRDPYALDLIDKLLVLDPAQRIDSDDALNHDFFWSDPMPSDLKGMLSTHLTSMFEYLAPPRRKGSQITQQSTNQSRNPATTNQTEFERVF", "assay": "Inhibition of human CDK9/cyclin T in presence of ATP by ADP-glo luminescent assay", "assay_type": "protein-complex assay", "how_it_was_run": "(§2)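 Human kinases tested over roughly 0.0003–10 μM by ADP-Glo luminescence with 10 μM ATP, in duplicate. IC50 is taken from dose-response curves.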"}, "HCT-116 [4]": {"tested_on": "HCT-116", "assay": "Antiproliferative activity against human HCT-116 cells assessed as reduction in cell viability incubated for 72 hrs by CellTiter-Blue fluorescence assay", "conditions": "HCT-116, 72 h"}, "Plasmodium falciparum [5]": {"tested_on": "Plasmodium falciparum", "assay": "Inhibition of Plasmodium falciparum GSK3 assessed as residual activity at 10 uM in presence of ATP by ADP-glo luminescent assay relative to control", "how_it_was_run": "(§3)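 Recombinant P. falciparum GSK3, bacterially expressed, in buffer A (10 mM MgCl2, 1 mM EGTA, 1 mM DTT, 25 mM Tris-HCl pH 7.5, 50 μg/ml heparin). Substrate 0.010 μg/μl GS-1 peptide, 10 μM ATP, ADP-Glo luminescence. Compound at 10 or 1 μM; % residual activity vs DMSO control, mean n = 2.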"}, "K562 [6]": {"tested_on": "K562", "assay": "Cell cycle arrest in human K562 cells assessed as accumulation at S phase at 50 nM after 24 hrs by propidium iodide staining-based flow cytometric analysis (reference value: […])", "assay_type": "functional"}, "Sus scrofa [7]": {"species_on_record": "Sus scrofa", "assay": "Inhibition of porcine CK1delta/epsilon assessed as residual activity at 1 uM in presence of ATP by ADP-glo luminescent assay relative to control"}, "PC-3": {"tested_on": "PC-3", "assay": "Antiproliferative activity against human PC-3 cells assessed as reduction in cell viability incubated for 72 hrs by CellTiter-Blue fluorescence assay", "conditions": "PC-3, 72 h"}, "[8]": {"target": "Glycogen synthase kinase-3 alpha (Homo sapiens, UniProt P49840)", "sequence (P49840 whole entry)": "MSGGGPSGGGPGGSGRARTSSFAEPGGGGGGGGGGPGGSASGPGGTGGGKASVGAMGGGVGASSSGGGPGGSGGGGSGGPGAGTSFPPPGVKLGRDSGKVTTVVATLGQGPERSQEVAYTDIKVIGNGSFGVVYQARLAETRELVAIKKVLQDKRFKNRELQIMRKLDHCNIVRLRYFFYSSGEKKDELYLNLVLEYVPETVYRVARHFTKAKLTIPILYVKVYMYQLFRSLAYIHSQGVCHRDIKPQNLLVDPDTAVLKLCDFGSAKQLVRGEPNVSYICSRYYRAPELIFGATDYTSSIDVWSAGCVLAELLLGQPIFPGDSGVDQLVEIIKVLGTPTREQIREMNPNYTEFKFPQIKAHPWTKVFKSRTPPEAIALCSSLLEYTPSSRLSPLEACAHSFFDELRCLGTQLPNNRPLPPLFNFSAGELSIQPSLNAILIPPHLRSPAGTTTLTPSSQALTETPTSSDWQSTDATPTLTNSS", "assay": "Inhibition of human GSK3alpha by ADP-Glo assay"}, "K562 [9]": {"tested_on": "K562", "assay": "Cell cycle arrest in human K562 cells assessed as increase in accumulation at G2/M phase after 24 hrs by propidium iodide staining-based flow cytometric analysis", "assay_type": "functional", "conditions": "dose 25-100 nM"}, "[10]": {"target": "T2, Glycogen synthase kinase-3 beta (Homo sapiens, UniProt P49841)", "assay": "Potency index, ratio of flavopiridol IC50 to test compound IC50 for human GSK3beta in presence of ATP by ADP-glo luminescent assay"}, "HCT-116 [11]": {"tested_on": "HCT-116", "assay": "Cell cycle arrest in human HCT-116 cells assessed as accumulation at S phase at 200 nM after 24 hrs by propidium iodide staining-based flow cytometric analysis (reference value: 47.6 %)", "assay_type": "functional"}, "Sus scrofa [12]": {"species_on_record": "Sus scrofa", "assay": "Inhibition of porcine GSK3alpha/beta assessed as residual activity at 1 uM in presence of ATP by ADP-glo luminescent assay relative to control", "how_it_was_run": "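Porcine brain GSK3α/β, native and affinity-purified. Assayed by ADP-Glo luminescence with 10 μM ATP and 0.010 μg/μl GS-1 peptide substrate. Buffer A: 10 mM MgCl2, 1 mM EGTA, 1 mM DTT, 25 mM Tris-HCl pH 7.5, 50 μg/ml heparin. Compound tested at 10 or 1 μM. Result is % of maximal activity versus DMSO control, mean of n = 2.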"}, "[13]": {"target": "T1, CDK2/Cyclin A2 (Homo sapiens)", "assay": "Inhibition of human CDK2/cyclin A assessed as residual activity at 10 uM in presence of ATP by ADP-glo luminescent assay relative to control", "assay_type": "protein-complex assay", "how_it_was_run": "as §1"}, "K562 [14]": {"tested_on": "K562", "assay": "Cell cycle arrest in human K562 cells assessed as accumulation at G2/M phase at 25 nM after 24 hrs by propidium iodide staining-based flow cytometric analysis (reference value: 12.9 %)", "assay_type": "functional"}, "[15]": {"target": "T3, Cyclin-dependent kinase 5/CDK5 activator 1 (Homo sapiens) (UniProt Q00535+Q15078)", "T3 sequence (Q00535 whole entry)": "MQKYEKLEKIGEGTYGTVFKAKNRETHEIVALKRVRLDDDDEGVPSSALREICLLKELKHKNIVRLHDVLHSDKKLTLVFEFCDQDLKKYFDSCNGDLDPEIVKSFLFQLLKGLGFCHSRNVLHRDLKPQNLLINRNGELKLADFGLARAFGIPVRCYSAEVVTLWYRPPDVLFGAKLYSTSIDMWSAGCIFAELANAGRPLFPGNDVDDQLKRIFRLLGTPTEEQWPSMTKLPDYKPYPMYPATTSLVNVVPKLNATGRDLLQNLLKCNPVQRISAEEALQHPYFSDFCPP", "T3 sequence (Q15078 99-307 partner limits assumed)": "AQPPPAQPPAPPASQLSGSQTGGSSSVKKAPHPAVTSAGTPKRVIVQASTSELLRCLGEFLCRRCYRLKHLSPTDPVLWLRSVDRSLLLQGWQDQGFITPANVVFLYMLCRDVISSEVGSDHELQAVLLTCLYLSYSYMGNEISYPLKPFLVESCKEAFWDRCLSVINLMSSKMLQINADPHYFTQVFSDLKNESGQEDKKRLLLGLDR", "assay": "Inhibition of human CDK5/p25 assessed as residual activity at 1 uM in presence of ATP by ADP-glo luminescent assay relative to control", "assay_type": "protein-complex assay", "how_it_was_run": "as §1"}, "[16]": {"target": "T3, Cyclin-dependent kinase 5/CDK5 activator 1 (Homo sapiens)", "assay": "Inhibition of human CDK5/p25 assessed as residual activity at 10 uM in presence of ATP by ADP-glo luminescent assay relative to control", "assay_type": "protein-complex assay", "how_it_was_run": "as §1"}, "Leishmania major": {"tested_on": "Leishmania major", "assay": "Inhibition of Leishmania major CK1 assessed as residual activity at 10 uM in presence of ATP by ADP-glo luminescent assay relative to control"}, "[17]": {"target": "T2, Glycogen synthase kinase-3 beta", "assay": "Inhibition of human GSK3beta in presence of ATP by ADP-glo luminescent assay", "how_it_was_run": "as §2"}, "HCT-116 [18]": {"tested_on": "HCT-116", "assay": "Cell cycle arrest in human HCT-116 cells assessed as accumulation at G2/M phase at 200 nM after 24 hrs by propidium iodide staining-based flow cytometric analysis (reference value: 31.5 %)", "assay_type": "functional"}, "K562 [19]": {"tested_on": "K562", "assay": "Cell cycle arrest in human K562 cells assessed as accumulation at S phase at 100 nM after 24 hrs by propidium iodide staining-based flow cytometric analysis (reference value: […])", "assay_type": "functional"}, "K562 [20]": {"tested_on": "K562", "assay": "Cell cycle arrest in human K562 cells assessed as accumulation at S phase at 25 nM after 24 hrs by propidium iodide staining-based flow cytometric analysis (reference value: […])", "assay_type": "functional"}, "K562 [21]": {"tested_on": "K562", "assay": "Cell cycle arrest in human K562 cells assessed as accumulation at G0/G1 phase at 100 nM after 24 hrs by propidium iodide staining-based flow cytometric analysis (reference value: 21.4 %)", "assay_type": "functional"}, "[22]": {"target": "T4, CDK9/cyclin T1 (Homo sapiens) (UniProt O60563+P50750)", "assay": "Inhibition of human CDK9/cyclin T assessed as residual activity at 1 uM in presence of ATP by ADP-glo luminescent assay relative to control", "assay_type": "protein-complex assay", "how_it_was_run": "as §1"}, "HCT-116 [23]": {"tested_on": "HCT-116", "assay": "Cell cycle arrest in human HCT-116 cells assessed as accumulation at G0/G1 phase at 100 nM after 24 hrs by propidium iodide staining-based flow cytometric analysis (reference value: 20.9 %)", "assay_type": "functional"}, "K562 [24]": {"tested_on": "K562", "assay": "Cell cycle arrest in human K562 cells assessed as accumulation at G0/G1 phase at 25 nM after 24 hrs by propidium iodide staining-based flow cytometric analysis (reference value: 21.4 %)", "assay_type": "functional"}, "Sus scrofa [25]": {"species_on_record": "Sus scrofa", "assay": "Inhibition of porcine CK1delta/epsilon assessed as residual activity at 10 uM in presence of ATP by ADP-glo luminescent assay relative to control"}, "Plasmodium falciparum [26]": {"tested_on": "Plasmodium falciparum", "assay": "Inhibition of Plasmodium falciparum GSK3 assessed as residual activity at 1 uM in presence of ATP by ADP-glo luminescent assay relative to control", "how_it_was_run": "as §3"}, "[27]": {"target": "T4, CDK9/cyclin T1 (Homo sapiens)", "assay": "Inhibition of human CDK9/cyclin T assessed as residual activity at 10 uM in presence of ATP by ADP-glo luminescent assay relative to control", "assay_type": "protein-complex assay", "how_it_was_run": "as §1"}}, "data": [{"compound": "CN1CC=C(c2c(O)cc(O)c3c(=O)cc(-c4ccc(Sc5nc6ccccc6n5C)cc4Cl)oc23)CC1", "values": [{"measurement": "IC50", "setting": "[1]", "result": 149, "unit": "nM"}, {"measurement": "Activity", "setting": "[2]", "result": 87, "unit": "%"}, {"measurement": "Activity", "setting": "HCT-116 [3]", "result": 30.7, "unit": "%"}, {"measurement": "IC50", "setting": "CDK9/cyclin T1", "result": 64, "unit": "nM"}, {"measurement": "IC50", "setting": "HCT-116 [4]", "result": 81, "unit": "nM"}, {"measurement": "Activity", "setting": "Plasmodium falciparum [5]", "result": 46, "unit": "%"}, {"measurement": "Activity", "setting": "K562 [6]", "result": 49.4, "unit": "%"}, {"measurement": "Activity", "setting": "Sus scrofa [7]", "result": 90, "unit": "%"}, {"measurement": "IC50", "setting": "PC-3", "result": 85, "unit": "nM"}, {"measurement": "IC50", "setting": "[8]", "result": 70, "unit": "nM"}, {"measurement": "Activity", "setting": "K562 [9]", "result": "Dose-dependent effect"}, {"measurement": "Ratio IC50", "setting": "[10]", "result": 20}, {"measurement": "Activity", "setting": "HCT-116 [11]", "result": 43.1, "unit": "%"}, {"measurement": "Activity", "setting": "Sus scrofa [12]", "result": 31, "unit": "%"}, {"measurement": "Activity", "setting": "[13]", "result": 30, "unit": "%"}, {"measurement": "Activity", "setting": "K562 [14]", "result": 10.7, "unit": "%"}, {"measurement": "Activity", "setting": "[15]", "result": 68, "unit": "%"}, {"measurement": "Activity", "setting": "[16]", "result": 24, "unit": "%"}, {"measurement": "Activity", "setting": "Leishmania major", "result": 38, "unit": "%"}, {"measurement": "IC50", "setting": "[17]", "result": 59, "unit": "nM"}, {"measurement": "Activity", "setting": "HCT-116 [18]", "result": 30.9, "unit": "%"}, {"measurement": "Activity", "setting": "K562 [19]", "result": 21, "unit": "%"}, {"measurement": "Activity", "setting": "K562 [20]", "result": 68.6, "unit": "%"}, {"measurement": "Activity", "setting": "K562 [21]", "result": 50.3, "unit": "%"}, {"measurement": "Activity", "setting": "[22]", "result": 1, "unit": "%"}, {"measurement": "Activity", "setting": "HCT-116 [23]", "result": 20.6, "unit": "%"}, {"measurement": "Activity", "setting": "K562 [24]", "result": 20.7, "unit": "%"}, {"measurement": "Activity", "setting": "Sus scrofa [25]", "result": 62, "unit": "%"}, {"measurement": "Activity", "setting": "Plasmodium falciparum [26]", "result": 80, "unit": "%"}, {"measurement": "Activity", "setting": "[27]", "result": -2, "unit": "%"}]}]}
